Results: ChEMBL document CHEMBL4411301, “Design, Biological Evaluation, and Molecular Modeling of Tetrahydroisoquinoline Derivatives: Discovery of A Potent P-Glycoprotein Ligand Overcoming Multidrug Resistance in Cancer Stem Cells” (J Med Chem, 2019)
Activity calls are given as the source filed them. The rule behind the calls is not given here.

Columns and labels:
Homo sapiens [1] = organism: Homo sapiens; assay: Potentiation of doxorubicin-induced cytotoxicity in human differentiated primary mesothelioma stem cells assessed as increase in doxorubicin-induced reduction in cell viability at 1 uM after 24 hrs by LDH release assay; format: functional, cell-based
Homo sapiens [2] = organism: Homo sapiens; assay: Induction of intracellular doxorubicin accumulation in human differentiated primary glioblastoma cells at 10 to 10000 nM after 3 hrs by spectrofluorimetric analysis; format: functional, cell-based
How it was run: (§1)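 Differentiated or stem cells from primary glioblastoma or mesothelioma of 3 patients (stem cells used within passage 6). Incubated 3 h with 5 µM doxorubicin, alone or with compound (DMSO 1% v/v). Washed, lysed in ethanol/0.3 N HCl, doxorubicin fluorescence read at ex 475/em 553 nm and expressed as nmol/mg cell protein via calibration curve. Duplicates, n=3, mean ± SEM.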

Homo sapiens [3] = organism: Homo sapiens; assay: Potentiation of doxorubicin-induced cytotoxicity in human differentiated primary mesothelioma stem cells assessed as increase in doxorubicin-induced reduction in cell viability at 1 uM after 72 hrs by ATPlite luminescence assay; format: functional, cell-based
How it was run: (§2)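 Primary glioblastoma or mesothelioma differentiated and stem cells incubated 72 h with medium, 5 µM doxorubicin, 10 nM compound or 1 µM elacridar, alone or combined (DMSO 1% v/v). Viability by ATPlite luminescence as % of untreated RLU. Quadruplicates, n=3, mean ± SEM, one-way ANOVA.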

[4] = target: T1, ATP-dependent translocase ABCB1 (Homo sapiens, UniProt P08183); assay: Inhibition of MDR1 in human primary glioblastoma stem cells assessed as increase in doxorubicin-induced reduction in cell viability at 1 uM after 24 hrs by LDH release assay
T1 sequence (P08183 whole entry): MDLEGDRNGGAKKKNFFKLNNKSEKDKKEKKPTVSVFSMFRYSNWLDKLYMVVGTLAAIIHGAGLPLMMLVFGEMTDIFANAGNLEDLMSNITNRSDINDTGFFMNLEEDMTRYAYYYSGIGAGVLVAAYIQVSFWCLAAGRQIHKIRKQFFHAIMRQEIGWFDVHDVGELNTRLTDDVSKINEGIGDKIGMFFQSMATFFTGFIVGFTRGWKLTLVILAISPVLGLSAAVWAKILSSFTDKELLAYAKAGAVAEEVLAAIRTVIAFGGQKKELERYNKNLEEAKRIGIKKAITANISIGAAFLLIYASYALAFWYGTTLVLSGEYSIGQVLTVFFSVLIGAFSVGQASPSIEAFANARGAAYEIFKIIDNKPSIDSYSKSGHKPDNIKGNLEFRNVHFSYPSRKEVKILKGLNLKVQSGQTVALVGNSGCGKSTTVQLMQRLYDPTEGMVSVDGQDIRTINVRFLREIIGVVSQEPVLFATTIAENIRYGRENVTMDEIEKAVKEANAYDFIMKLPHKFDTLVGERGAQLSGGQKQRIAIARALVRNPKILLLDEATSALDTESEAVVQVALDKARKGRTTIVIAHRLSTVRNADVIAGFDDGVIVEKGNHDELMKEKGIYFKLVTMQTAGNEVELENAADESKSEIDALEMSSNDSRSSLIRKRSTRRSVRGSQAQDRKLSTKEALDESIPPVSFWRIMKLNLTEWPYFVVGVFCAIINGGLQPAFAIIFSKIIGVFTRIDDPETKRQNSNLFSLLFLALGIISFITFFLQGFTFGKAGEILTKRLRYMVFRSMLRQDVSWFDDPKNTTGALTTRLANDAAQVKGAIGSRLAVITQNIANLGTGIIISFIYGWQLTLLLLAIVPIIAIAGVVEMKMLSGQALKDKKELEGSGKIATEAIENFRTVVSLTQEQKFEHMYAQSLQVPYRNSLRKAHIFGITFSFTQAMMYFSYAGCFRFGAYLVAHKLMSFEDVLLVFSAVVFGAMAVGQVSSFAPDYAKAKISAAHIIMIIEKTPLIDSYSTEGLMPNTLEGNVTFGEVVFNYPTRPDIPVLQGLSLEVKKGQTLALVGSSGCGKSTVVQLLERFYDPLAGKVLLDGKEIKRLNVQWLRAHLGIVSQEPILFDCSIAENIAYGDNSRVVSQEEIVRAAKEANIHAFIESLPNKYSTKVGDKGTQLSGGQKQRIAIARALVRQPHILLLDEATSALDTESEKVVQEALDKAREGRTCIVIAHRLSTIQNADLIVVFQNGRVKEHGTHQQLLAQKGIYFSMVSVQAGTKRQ

[5] = target: T1, ATP-dependent translocase ABCB1; assay: Inhibition of MDR1 in human primary mesothelioma stem cells assessed as increase in intracellular doxorubicin accumulation at 10 to 10000 nM after 3 hrs by spectrofluorimetric analysis; format: cell-based; how it was run: as §1
Homo sapiens [6] = organism: Homo sapiens; assay: Potentiation of doxorubicin-induced cytotoxicity in human differentiated primary glioblastoma cells assessed as increase in doxorubicin-induced reduction in cell viability at 1 uM after 72 hrs by ATPlite luminescence assay; format: functional, cell-based; how it was run: as §2
[7] = target: T1, ATP-dependent translocase ABCB1; assay: Inhibition of MDR1 in human primary mesothelioma stem cells assessed as increase in doxorubicin-induced reduction in cell viability at 1 uM after 24 hrs by LDH release assay
[8] = target: T1, ATP-dependent translocase ABCB1; assay: Inhibition of MDR1 in human primary glioblastoma stem cells assessed as increase in doxorubicin-induced reduction in cell viability at 1 uM after 72 hrs by ATPlite luminescence assay; how it was run: as §2
Homo sapiens [9] = organism: Homo sapiens; assay: Potentiation of doxorubicin-induced cytotoxicity in human differentiated primary glioblastoma cells assessed as increase in doxorubicin-induced reduction in cell viability at 1 uM after 24 hrs by LDH release assay; format: functional, cell-based
[10] = target: T1, ATP-dependent translocase ABCB1; assay: Inhibition of MDR1 in human primary glioblastoma stem cells assessed as increase in intracellular doxorubicin accumulation at 10 to 10000 nM after 3 hrs by spectrofluorimetric analysis; format: cell-based; how it was run: as §1
[11] = target: T1, ATP-dependent translocase ABCB1; assay: Inhibition of MDR1 in human primary mesothelioma stem cells assessed as increase in doxorubicin-induced reduction in cell viability at 1 uM after 72 hrs by ATPlite luminescence assay; how it was run: as §2
Homo sapiens [12] = organism: Homo sapiens; assay: Induction of intracellular doxorubicin accumulation in human differentiated primary mesothelioma stem cells at 10 to 10000 nM after 3 hrs by spectrofluorimetric analysis; format: functional, cell-based; how it was run: as §1

- inhibition (INH) [5]: Active
- inhibition (INH) [10]: Active
Compound: COc1cc2c(cc1OC)CN(CCc1ccc(NC(=O)c3cccc4c(=O)c5cccc(OC)c5[nH]c34)cc1)CC2 [ELACRIDAR]
- Activity (Homo sapiens [1]): inactive
- Activity (Homo sapiens [2]): inactive
- Activity (Homo sapiens [3]): inactive
- inhibition (INH) [4]: Active
- Activity (Homo sapiens [6]): inactive
- inhibition (INH) [7]: Active
- inhibition (INH) [8]: Active
- Activity (Homo sapiens [9]): inactive
- inhibition (INH) [11]: Active
- Activity (Homo sapiens [12]): inactive
